We go through 11 compounds from ChEMBL document CHEMBL4665625, “New pyrido[3,4-g]quinazoline derivatives as CLK1 and DYRK1A inhibitors: synthesis, biological evaluation and binding mode analysis” (Eur J Med Chem, 2019).

Data set [1] can be described thus: Antiproliferative activity against hTERT-RPE1 cells assessed as cell viability at 2 uM after 48 hrs by CellTiter96 AQueous assay relative to control. In kind it is cell-based, TERT-RPE1. Particulars: human, read-out: Activity. An outline of the steps:
(§1)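 Cells grown in McCoy's 5a (HCT116), DMEM (SH-SY5Y, MDA-MB231, U-2 OS) or DMEM:F12 (hTERT-RPE1), each with 10% fetal calf serum, 2 mM L-glutamine, penicillin/streptomycin. Exposed to compound at 2 μM for 48 h; viability read by CellTiter96 AQueous per manufacturer, as % of DMSO-treated cells. Triplicate, mean ± SD; staurosporine as positive control.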

The test system of data set [2] is SH-SY5Y. The data set is described as follows: Antiproliferative activity against human SH-SY5Y cells assessed as cell viability at 2 uM after 48 hrs by CellTiter96 AQueous assay relative to control. In kind it is functional. Particulars: read-out: Activity. An outline of the steps: as §1
The subject of data set [3] is MDA-MB-231. The data set is described as follows: Antiproliferative activity against human MDA-MB-231 cells assessed as cell viability at 2 uM after 48 hrs by CellTiter96 AQueous assay relative to control. The class given is functional. Particulars: read-out: Activity. An outline of the steps: as §1
In data set [4] the test system is U2OS. The data set is described as follows: Antiproliferative activity against human U2OS cells assessed as cell viability at 2 uM after 48 hrs by CellTiter96 AQueous assay relative to control. Particulars: read-out: Activity. The class given is functional. Put shortly:
as §1

Data set [5] has as its system HCT-116. The data set is described as follows: Antiproliferative activity against human HCT116 cells assessed as cell viability at 2 uM after 48 hrs by CellTiter96 AQueous assay relative to control. Particulars: read-out: Activity. In kind it is functional. An outline of the steps: as §1
The target in data set [6] is T1, Glycogen synthase kinase-3 (Sus scrofa) (UniProt B2LUN4+I6LNT8). The data set is described as follows: Inhibition of porcine brain GSK-3alpha/beta assessed as residual activity at 10 uM using YRRAAVPPSPSLSRHSSPHQSpEDEEE as substrate in presence of [gamma-33P]ATP relative to control. In kind it is tissue-based. Particulars: Sus scrofa domesticus.
Data set [7] addresses Dual specificity protein kinase CLK1 (Mus musculus) (UniProt P22518). Briefly: Inhibition of recombinant mouse CLK1 expressed in bacteria assessed as residual activity at 1 uM using GRSRSRSRSRSR as substrate in presence of [gamma-33P]ATP relative to control.
Data set [8] has the same target. The data set is described as follows: Inhibition of recombinant mouse CLK1 expressed in bacteria assessed as residual activity at 10 uM using GRSRSRSRSRSR as substrate in presence of [gamma-33P]ATP relative to control.
Data set [9] addresses Dual specificity tyrosine-phosphorylation-regulated kinase 1A (Rattus norvegicus, UniProt Q63470). Briefly: Inhibition of rat DYRK1A kinase domain (1 to 499 residues) expressed in bacteria using KKISGRLSPIMTEQ as substrate in presence of [gamma-33P]ATP. An outline of the steps:
(§2)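 Buffer: 10 mM MgCl2, 1 mM EGTA, 1 mM DTT, 25 mM Tris-HCl pH 7.5, 50 μg/ml heparin, 0.15 mg/ml BSA.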

Data set [10] addresses T2, Cyclin-dependent kinase 5/CDK5 activator 1 (Homo sapiens) (UniProt Q00535+Q15078). Briefly: Inhibition of recombinant human CDK5/p25 expressed in bacteria assessed as residual activity at 1 uM using histone H1 as substrate in presence of [gamma-33P]ATP relative to control. Put shortly: (§3)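 Human recombinant CDK5/p25 (bacterially expressed) assayed with 0.8 μg/μl histone H1 as substrate and 15 μM [γ-33P]ATP. Residual activity versus DMSO controls, triplicate.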

The target in data set [11] is Dual specificity tyrosine-phosphorylation-regulated kinase 1A (Rattus norvegicus) (UniProt Q63470). The data set is described as follows: Inhibition of rat DYRK1A kinase domain (1 to 499 residues) expressed in bacteria assessed as residual activity at 10 uM using KKISGRLSPIMTEQ as substrate in presence of [gamma-33P]ATP relative to control. An outline of the steps:
as §2

Data set [12] has as its target T2, Cyclin-dependent kinase 5/CDK5 activator 1 (Homo sapiens). Briefly: Inhibition of recombinant human CDK5/p25 expressed in bacteria assessed as residual activity at 10 uM using histone H1 as substrate in presence of [gamma-33P]ATP relative to control. An outline of the steps: as §3
Data set [13] deals with T1, Glycogen synthase kinase-3 (Sus scrofa). Briefly: Inhibition of porcine brain GSK-3alpha/beta assessed as residual activity at 1 uM using YRRAAVPPSPSLSRHSSPHQSpEDEEE as substrate in presence of [gamma-33P]ATP relative to control. The class given is tissue-based. Particulars: Sus scrofa domesticus. An outline of the steps: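 Affinity-purified porcine brain GSK-3α/β with 0.01 µg/µl GS-1 peptide (phosphoserine-primed) as substrate and 15 µM [γ-33P]ATP. Buffer was 25 mM Tris-HCl pH 7.5, 10 mM MgCl2, 1 mM EGTA, 1 mM DTT, 50 µg/ml heparin and 0.15 mg/ml BSA. Radioactive incorporation was compared with DMSO-dilution controls, in triplicate.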

For data set [14], the target named is Dual specificity tyrosine-phosphorylation-regulated kinase 1A (Rattus norvegicus) (UniProt Q63470). The data set is described as follows: Inhibition of rat DYRK1A kinase domain (1 to 499 residues) expressed in bacteria assessed as residual activity at 1 uM using KKISGRLSPIMTEQ as substrate in presence of [gamma-33P]ATP relative to control. An outline of the steps:
as §2

Data set [15] is filed under the species Sus scrofa domesticus. Briefly: Inhibition of porcine brain CK1delta/epsilon assessed as residual activity at 10 uM using RRKHAAIGSpAYSITA as substrate in presence of [gamma-33P]ATP relative to control. The class given is tissue-based.
The species named for data set [16] is Sus scrofa domesticus. Briefly: Inhibition of porcine brain CK1delta/epsilon assessed as residual activity at 1 uM using RRKHAAIGSpAYSITA as substrate in presence of [gamma-33P]ATP relative to control. In kind it is tissue-based.
For data set [17], the target named is Dual specificity protein kinase CLK1 (Mus musculus, UniProt P22518). The data set is described as follows: Inhibition of recombinant mouse CLK1 expressed in bacteria using GRSRSRSRSRSR as substrate in presence of [gamma-33P]ATP.
Chain of Dual specificity protein kinase CLK1 (P22518 whole entry): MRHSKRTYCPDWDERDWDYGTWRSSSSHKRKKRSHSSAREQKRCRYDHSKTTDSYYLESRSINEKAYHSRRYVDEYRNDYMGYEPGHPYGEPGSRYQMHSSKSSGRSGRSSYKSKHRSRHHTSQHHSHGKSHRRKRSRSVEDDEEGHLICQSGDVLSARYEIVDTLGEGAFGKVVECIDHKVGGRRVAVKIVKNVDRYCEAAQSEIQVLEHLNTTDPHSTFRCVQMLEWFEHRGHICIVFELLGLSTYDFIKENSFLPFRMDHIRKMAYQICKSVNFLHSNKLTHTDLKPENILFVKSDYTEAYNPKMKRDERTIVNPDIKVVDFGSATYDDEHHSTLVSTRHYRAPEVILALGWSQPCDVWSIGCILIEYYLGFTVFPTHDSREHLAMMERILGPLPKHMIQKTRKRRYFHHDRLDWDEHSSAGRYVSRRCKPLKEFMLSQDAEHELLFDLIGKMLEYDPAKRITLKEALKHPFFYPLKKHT

T2 sequence (Q00535 whole entry): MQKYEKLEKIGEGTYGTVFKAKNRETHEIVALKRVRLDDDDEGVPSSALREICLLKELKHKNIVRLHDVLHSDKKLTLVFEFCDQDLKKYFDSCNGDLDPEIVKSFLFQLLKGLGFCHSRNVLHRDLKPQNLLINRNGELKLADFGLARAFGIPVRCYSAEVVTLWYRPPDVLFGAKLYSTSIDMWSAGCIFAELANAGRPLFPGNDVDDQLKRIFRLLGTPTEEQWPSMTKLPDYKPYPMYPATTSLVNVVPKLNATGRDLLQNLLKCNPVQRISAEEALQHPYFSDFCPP
T2 sequence (Q15078 99-307 partner limits assumed): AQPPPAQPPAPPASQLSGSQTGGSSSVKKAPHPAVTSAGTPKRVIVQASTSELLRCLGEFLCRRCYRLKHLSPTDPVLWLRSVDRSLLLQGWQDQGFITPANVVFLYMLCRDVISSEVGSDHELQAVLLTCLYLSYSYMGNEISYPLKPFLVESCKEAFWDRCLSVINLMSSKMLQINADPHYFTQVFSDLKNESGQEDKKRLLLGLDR
Chain of Dual specificity protein kinase CLK1 (Mus musculus) (P22518 whole entry, looked up): as the sequence (P22518 whole entry) above

`CN[C@@H]1C[C@H]2O[C@@](C)([C@@H]1OC)n1c3ccccc3c3c4c(c5c6ccccc6n2c5c31)C(=O)NC4` [STAUROSPORINE]: the viability at 48 h, 2 µM in [1] came to 9.1%. Moreover, the viability at 2 µM in [2] worked out at 9.4%; in data set [3], 3.9%; in data set [4], 0.4%; in [5], 27%.
Usually IC50 stands for the concentration that gives 50% inhibition. On to `Nc1c2ccncc2cc2cnc(NCCCN3CCCC3)nc12`, for which the Activity in data set [6] was 23%; in data set [7], 26%; in data set [8], 4%; in [10] it was 86%; in [11], 1%; in [12] it was 44%. Besides, the Activity in [13] was 50%; in [14], 25%; in [15], 23%; in data set [16] it was 69%. Moreover, the half-maximal inhibitory concentration (IC50) in data set [9] turned out to be 90 nM. Besides, the viability at 48 h, 2 µM in [1] is 52%. The viability at 2 µM in data set [2] stood at 92.2%; in data set [3], 22%; in data set [4], 33%; in data set [5], 21%.
As to `CN(C)CCNc1ncc2cc3cnccc3c([N+](=O)[O-])c2n1`, the Activity in data set [6] amounted to 21%; in [7], 22%; in data set [8], 5%; in [10], 100%; in data set [11] it was 17%; in [12] it was 52%. In addition, the Activity worked out at 70% in data set [13], 89% in [14], 36% in data set [15] and 100% in data set [16]. In [1], the viability at 48 h, 2 µM stood at 29.2%. The viability at 2 µM worked out at 42.7% in [2], 9.4% in data set [3], 3.3% in data set [4] and 13.3% in data set [5]. In data set [17], the concentration for half-maximal inhibition (IC50) turned out to be 62 nM.
As for `O=[N+]([O-])c1c2ccncc2cc2cnc(NCCCN3CCCCC3)nc12`, the Activity in data set [6] was found to be 24%; in data set [7] it was 16%; in data set [8] it was 7%; in data set [10] it was 100%; in data set [11], 6%; in [12], 53%. For the same compound, the Activity in data set [13] is 76%; in data set [14], 56%; in data set [15], 34%; in data set [16], 100%. In addition, the IC50 in [17] worked out at 125 nM.
In the case of `CNc1ncc2cc3cnccc3c([N+](=O)[O-])c2n1`, the Activity in data set [6] worked out at 51%; in [7], 5%; in [8], 2%; in [10], 73%; in [11] it was 13%; in [12], 38%. Moreover, the Activity in data set [13] was determined as 70%; in data set [14] it was 39%; in data set [15], 45%; in data set [16], 98%. Besides, the viability at 48 h, 2 µM in [1] came out at 36%. The viability at 2 µM came to 52% in [2], 41% in data set [3], 19.5% in data set [4] and 22% in data set [5]. Besides, in data set [17], the 50% inhibitory concentration (IC50) was 18 nM.
Take `CN1CCN(CCCNc2ncc3cc4cnccc4c([N+](=O)[O-])c3n2)CC1`: the Activity in data set [6] turned out to be 2%; in data set [7], 22%; in data set [8], 8%; in [10], 100%; in [11], 3%; in data set [12], 48%. Also, the Activity stood at 59% in data set [13], 54% in [14], 32% in [15] and 92% in [16]. Moreover, the viability at 48 h, 2 µM in data set [1] is 25.8%. Moreover, the viability at 2 µM in data set [2] is 36%; in data set [3], 11.7%; in [4], 2.5%; in [5], 9.7%. In addition, the IC50 in data set [17] was 133 nM.
`CN1CCN(CCNc2ncc3cc4cnccc4c(N)c3n2)CC1`: the Activity in [6] stood at 22%; in data set [7], 21%; in data set [8], 4%; in [10], 88%; in data set [11], 2%; in data set [12], 55%. Besides, the Activity was found to be 44% in [13], 19% in data set [14], 70% in [15] and 100% in data set [16]. For the same compound, the 50% inhibitory concentration (IC50) was found to be 120 nM in [9] and 210 nM in data set [17]. Also, the viability at 48 h, 2 µM in data set [1] worked out at 19.4%. Also, the viability at 2 µM worked out at 62% in [2], 21.7% in [3], 13% in [4] and 6.1% in [5].
For `Nc1ncc2cc3cnccc3c(N)c2n1`, the viability at 48 h, 2 µM in data set [1] was determined as 0.2%. Also, the viability at 2 µM in data set [2] is 0.9%; in data set [3], 43.4%; in [4], 0.4%; in data set [5], 1.3%.
On to `CN(C)CCCNc1ncc2cc3cnccc3c(N)c2n1`, for which the Activity was found to be 10% in [6]; 14% in data set [7]; 1% in data set [8]; 77% in [10]; 1% in [11]; 34% in data set [12]. The Activity came out at 36% in data set [13], 17% in data set [14], 61% in data set [15] and 96% in data set [16]. Besides, the IC50 in [9] and in data set [17] was 120 nM throughout. In addition, the viability at 48 h, 2 µM in data set [1] amounted to 0%. Besides, the viability at 2 µM was 0% in data set [2], 0.4% in [3], 0% in data set [4] and 0% in data set [5].
As for `CCN(CC)CCCNc1ncc2cc3cnccc3c(N)c2n1`, the Activity in data set [6] was determined as 22%; in [7], 21%; in data set [8], 2%; in data set [10], 68%; in [11], 2%; in [12] it was 20%. In addition, the Activity in [13] turned out to be 61%; in data set [14], 24%; in [15], 45%; in [16] it was 68%. For the same compound, the figures for the 50% inhibitory concentration (IC50) in data set [9] and in [17] were 80 nM and 160 nM, respectively.
Take `O=[N+]([O-])c1c2ccncc2cc2cnc(NCCCN3CCOCC3)nc12`: the Activity in [6] is 15%; in data set [7], 14%; in data set [8], 3%; in data set [10], 100%; in data set [11] it was 10%; in data set [12], 60%. The Activity in data set [13] turned out to be 76%; in [14] it was 68%; in data set [15], 38%; in data set [16], 100%. Besides, in data set [1], the viability at 48 h, 2 µM stood at 31%. The viability at 2 µM in data set [2] stood at 54%; in data set [3] it was 39%; in data set [4], 27%; in data set [5], 16.8%. Further, in data set [17], the half-inhibitory concentration (IC50) is 120 nM.
